Data on 83 variants can be found in the RNAGym collection of RNA variant scans (doi:10.1038/s41586-018-0170-7).

To fix the notation:
B1: tRNA (parent)
chain: GUUCCGUUGGCGUAAUGGUAACGCGUCUCCCUCCUAAGGAGAAGACUGCGGGUUCGAGUCCCGUACGGAACG

In this data set the parent is B1. The data set is described as follows: yeast fitness, log relative to wild type (ln ratio); higher = fitter; tRNA-Arg(CCU), competitive growth, 37 C, 1 M NaCl. The essentials: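 A combinatorial tRNA-Arg(CCU) variant library was carried on a HIS3 centromeric plasmid in BY4742 lacking the chromosomal gene, from two independent transformations. Pools grew 4 generations in SC-HIS at 30 °C, then ~6.5 generations (~26.5 h) in SC-HIS 1M NaCl at 37 °C, with three outputs per input. Variants were counted by 125 bp paired-end Illumina sequencing. Fitness is ln of each genotype's generations (OD-scaled log2 output/input frequency, inverse-variance weighted across replicates) over the wild-type's.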
Take U2G A43C C46U A69G A70G C71U: the “yeast fitness (ln)” value was -0.12. The same measure for U2C G6U C66U A69G A70U C71U: -0.468. The same measure for U2G A43C C46U C66A A69G A70G C71U: -0.21; for U2C G6U C27U C66A C71U: -0.15; for U2C G6U C66U A70U C71U: -0.233.

Consider U2C G6U C27U C46U, for which the “yeast fitness (ln)” value was -0.0552.

Regarding U2C G6U C27U C46U C66A A70G, the “yeast fitness (ln)” value is -0.0216. Under U2C G6U C27U C46U C66A A70U stands -0.29; under U2C G6U C27U C46U C66A A69G A70U, -0.114; under U2C G6U C27U C46U C66A A69G A70G, -0.035.

For U2G A43C C46U C66U A70U, the “yeast fitness (ln)” value is -0.101. Under U2G A43C C46U C66U A70G stands -0.0585; under U2G A43C C46U A70G C71U, -0.149. Under U2C G6U C27U C46U C66U A69G C71U stands -0.397; under U2C G6U C27U C66A, -0.24; under U2C G6U C27U C66U, -0.0859. The same measure for U2C G6U C46U C66U A69G C71U: -0.221; for U2C G6U C46U C66A C71U: -0.211; for U2C G6U C27U C46U A70G C71U: -0.359.

Regarding U2G A43C C46U C66A A70G C71U, the “yeast fitness (ln)” value is -0.165. As for U2C G6U C27U C66U C71U, the “yeast fitness (ln)” value was -0.265. Under U2C G6U C66U A69G A70G C71U stands -0.346. The same measure for U2G A43C C46U C66U A69G A70U: -0.172; for U2G A43C C46U C66U A69G A70G: -0.173. The same measure for U2G A43C A69G A70U: -0.023; for U2G A43C A69G A70G: -0.0982. On to U2C G6U C27U C46U C66U A69G A70U, for which the “yeast fitness (ln)” value was -0.218.

Take U2C G6U C27U C46U C66U A69G A70G: the “yeast fitness (ln)” value is -0.3. Under U2C G6U C46U A69G C71U stands -0.0672. U2G A43C C66A C71U: the “yeast fitness (ln)” value is -0.267.

Turning to U2G A43C C46U C66A A70G, the “yeast fitness (ln)” value is -0.119. Under U2G A43C C46U C66A A70U stands -0.0637.

Consider U2G A43C C66U A69G A70U, for which the “yeast fitness (ln)” value is -0.307.

Turning to U2G A43C C66U A69G A70G, the “yeast fitness (ln)” value was -0.222. Under U2G A43C A69G stands 0.00792; under U2C G6U C46U C66A A69G A70G, 0.0157.

For U2C G6U C46U C66A A69G A70U, the “yeast fitness (ln)” value is -0.143.

For the variant U2G A43C C46U C66A, the “yeast fitness (ln)” value was -0.101. Under U2G A43C C46U C66U stands -0.14; under U2G A43C C66U A69G A70G C71U, -0.304. The same measure for U2C G6U C27U C66A A69G A70G C71U: -0.0793.

Turning to U2G A43C C66A A70U C71U, the “yeast fitness (ln)” value was -0.316. Under U2C G6U C66A A69G A70G stands -0.0222; under U2C G6U C66A A69G A70U, -0.25; under U2G A43C C46U C71U, -0.0479.

Turning to U2C G6U C46U C66A A70U, the “yeast fitness (ln)” value is 0.000469. The same measure for U2C G6U C46U C66A A70G: -0.013; for U2C G6U C46U A70G C71U: -0.0274; for U2C G6U C27U C46U C66U A70G: -0.0763. Under U2C G6U C27U C46U C66U A70U stands -0.132; under U2C G6U C66A A70U, 0.0021. The same measure for U2C G6U C66A A70G: -0.0114. With U2C G6U C27U C66U A70U C71U, the “yeast fitness (ln)” value was -0.35. Under U2G A43C C46U C66A A69G C71U stands -0.302. The same measure for U2C G6U C46U C66U A69G A70U: -0.0758; for U2C G6U C46U C66U A69G A70G: -0.066. Consider U2C G6U C46U C66U A69G A70U C71U, for which the “yeast fitness (ln)” value is -0.282. As for U2G A43C C66A A70G C71U, the “yeast fitness (ln)” value was -0.237. As for U2C G6U C27U C46U C66A A69G A70G C71U, the “yeast fitness (ln)” value was -0.0348.

Regarding U2G A43C A70U C71U, the “yeast fitness (ln)” value is -0.0697.

For the variant U2G A43C C46U C66U A70U C71U, the “yeast fitness (ln)” value was -0.214. The same measure for U2G A43C C46U C66U A69G A70U C71U: -0.413; for U2C G6U C46U A69G A70U C71U: -0.216; for U2C G6U C46U A69G A70G C71U: -0.236. The same measure for U2C G6U C66A C71U: -0.294; for U2C G6U C66U A70U: -0.0735.

Turning to U2C G6U C66U A70G, the “yeast fitness (ln)” value is -0.0259. Under U2G A43C stands -0.0825; under U2C G6U C27U C66U A70G C71U, -0.57. Under U2C G6U C46U C66A A69G A70U C71U stands -0.185; under U2G A43C C46U A70G, -0.0614; under U2G A43C C46U A70U, 0.00593.

For the variant U2G A43C C46U C66A A70U C71U, the “yeast fitness (ln)” value is -0.193. Under U2G A43C C46U stands -0.0426; under U2C G6U C27U C46U A70U, -0.13; under U2C G6U C27U C46U A70G, -0.0953.

For U2C G6U C27U C46U C66U A69G A70U C71U, the “yeast fitness (ln)” value is -0.546. Under U2C G6U C27U C46U A70U C71U stands -0.171; under U2G A43C C66A A69G A70U C71U, -0.28. In the case of U2G A43C C46U C66A A69G A70U C71U, the “yeast fitness (ln)” value is -0.443. Under U2G A43C A70U stands -0.00614. For the variant U2G A43C A70G, the “yeast fitness (ln)” value was -0.182. Under U2G A43C C46U A70U C71U stands -0.0246.
